A short description of one data set: Solubility. The data set is classed as physicochemical.
Data set [1] in a line: Cytotoxicity measurement. The data set is classed as cell-based. The following applies: dog, MDCK cells. The method in brief: (§1)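 Test compound was diluted 2-fold in medium from 2000 µg/mL DMSO stocks and applied to washed monolayers for 24 h at 37°C, 5% CO2. Cells were PBS-washed, then given MTT ([…] in medium) for 1.5 h. The product was dissolved in 96% ethanol and OD read at 535 nm. CC50 was derived from the data by curve analysis.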

The nature of data set [2]: Cytotoxicity measurement. The data set is classed as cell-based. The settings on record: human, HEp-2 cells. The method in brief:
as §1

Data set [3] relates to respiratory syncytial virus A2. The experiment in a line: Antiviral activity against respiratory syncytial virus in HEp-2 culture. The data set is classed as cell-based, Human respiratory syncytial virus (RSV). The following applies: for SI (selectivity index, CC50/EC50): RSV, HEp-2 cells. In short, it runs like this: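 HEp-2 monolayers infected with 10-fold dilutions (10–1–10–7) of RSV A2. Test compound was pre-applied 1 h in 3-fold dilutions, starting from the CC50-level concentration made from a 2000 µg/mL DMSO stock. It was re-added at double concentration with virus for 1 h, then washed out and re-applied for 6 days at 37°C, 5% CO2. Read-out was acetone-fixed cell-ELISA (TMB, OD 450 nm), with Reed–Muench titers.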

Data set [4] has as its system parainfluenza type 3 strain v2932. The experiment in a line: microbe, parasite or virus in culture. The data set is classed as cell-based, Human parainfluenza virus type 3 (PIV-3). The following applies: for SI (selectivity index, CC50/EC50): PIV-3, HEp-2 cells.
Data set [5] has as its system influenza virus strain A/PR/8/34 (H1N1). The experiment in a line: organism not typed. The data set is classed as cell-based, Influenza A virus (IVA). The following applies: for SI (selectivity index, CC50/EC50): Influenza A virus, MDCK cells.
A further data set concerns herpes simplex type 1. The settings on record: cited from earlier work.
Another data set concerns MDCK cell culture. The experiment in a line: Cytotoxicity measurement. Format: cell-based. The method in brief:
as §1

A further data set has as its system HEp-2 culture. The experiment in a line: Cytotoxicity measurement. The data set is classed as cell-based. The settings on record: for CC50: MTT, 24 h. The method in brief: as §1
In a further data set the test system is tick-borne encephalitis. The settings on record: cited from earlier work.
Data set [6] relates to broad spectrum of enveloped viruses. The settings on record: cited from earlier work.
Where [7] appears, read: human respiratory syncytial virus, HEp-2.

Molecules are shown by their SMILES.

In the case of `O=c1[nH]c(=O)n([C@@H]2O[C@H](CO)[C@@H](O)[C@H]2O)cc1C#Cc1ccc2c3cccc4cccc(c5cccc1c52)c43` [rUY11 (IV), 5-(Perylen-3-ylethynyl)uridine], the “solubility in DMSO” value in “Solubility” (DMSO) is “fairly soluble”. In addition, the solubility in water result in the data set “Solubility” (water) is “only slightly soluble”. Further, the values for the CC50 at 24 h in the data set “Cytotoxicity measurement [1]” and in “Cytotoxicity measurement [2]” were 658 ± 34 µM and 599 ± 23 µM, respectively. For the same molecule, the “SI (selectivity index, CC50/EC50)” value turned out to be 84 in [3], 210 in [4] and 100 in data set [5]. Also, the EC50 in data set [3] (setting [7]) stood at 7.1 ± 0.2 µM; in data set [4] (Human respirovirus 3, HEp-2) it was 2.9 ± 0.4 µM; in data set [5] (MDCK), 6.4 ± 1.2 µM.

Take `CC(C)(C)C(=O)OCn1c(=O)c(C#Cc2ccc3c4cccc5cccc(c6cccc2c63)c54)cn(CC(=O)O)c1=O` [cm1pUY11 (III), 1-carboxymethyl-3-pivaloyloxymethyl-5-(perylen-3-ylethynyl)uracil]: the “antiviral activity (in words)” value in the data set with herpes simplex type 1 and in the data set on tick-borne encephalitis was “activity” throughout. Also, the half-maximal cytotoxic concentration (CC50) at 24 h in “Cytotoxicity measurement [1]” was determined as 34 ± 1.9 µM; in the data set “Cytotoxicity measurement [2]” it was 45 ± 3.4 µM. The “cytotoxic properties (in words)” value in the data set on MDCK cell culture (MDCK cell culture, compared with the other three compounds) is listed as “significantly more pronounced cytotoxic properties”; with HEp-2 culture (HEp-2 cell culture, compared with the other three compounds), “significantly more pronounced cytotoxic properties”. The “SI (selectivity index, CC50/EC50)” value in data set [3] is given as 24; in data set [4], 10; in data set [5] it was 68. For the same molecule, the EC50 in data set [3] (setting [7]) was 1.9 ± 0.1 µM; in data set [4] (Human respirovirus 3, HEp-2), 4.3 ± 0.2 µM; in [5] (MDCK), 0.5 ± 0.02 µM.

As for `O=c1[nH]c(=O)n([C@@H]2O[C@H](CO)[C@@H](O)[C@@H]2O)cc1C#Cc1ccc2c3cccc4cccc(c5cccc1c52)c43` [aUY11 (II), 5-(perylen-3-ylethynyl)-arabino-uridine], the CC50 came out at 894 ± 23 µM in the data set on MDCK cell culture (MDCK cell culture (IVA columns), MTT, 24 h); 998 ± 59 µM with HEp-2 culture (HEp-2 culture (PIV-3 columns)); 998 ± 59 µM in the data set on HEp-2 culture (HEp-2 culture (RSV columns)). The results for the EC50 in data set [3] (RSV A2 in HEp-2 cells), in data set [4] (PIV-3 strain v2932 in HEp-2 cells) and in data set [5] (Influenza A virus A/PR/8/34 (H1N1) in MDCK cells) were 2.3 ± 0.1 µM, 1.3 ± 0.3 µM and 5.2 ± 0.4 µM, respectively. Besides, the “antiviral activity (in words)” value in data set [6] was “highly active”.

`O=c1[nH]c(=O)n([C@H]2C[C@H](O)[C@@H](CO)O2)cc1C#Cc1ccc2c3cccc4cccc(c5cccc1c52)c43` [dUY11 (I), 5-(perylen-3-ylethynyl)-2′-deoxy-uridine]: the figures for the CC50 at 24 h in “Cytotoxicity measurement [1]” and in the data set “Cytotoxicity measurement [2]” were 492 ± 56 µM and 598 ± 44 µM, respectively. Besides, the figures for the “SI (selectivity index, CC50/EC50)” value in [3], in data set [4] and in data set [5] were 330, 270 and 180, respectively. Further, the 50% effective concentration (EC50) in data set [3] (setting [7]) worked out at 1.8 ± 0.2 µM; in [4] (Human respirovirus 3, HEp-2), 2.2 ± 0.5 µM; in data set [5] (MDCK), 2.7 ± 0.7 µM. Besides, the “antiviral activity (in words)” value in [6] is given as “highly active”.

As a reminder, the CC50 is the concentration that lowers cell viability or growth by half. A higher CC50 goes with better tolerance by the cells. A word on the EC50: it is the concentration needed to bring the measured effect to its halfway point. A lower EC50 goes with an effect from little substance.
